Usually inhibition stands for the share of the control response that was lost under treatment. Broadly, the IC50 is the midpoint of a concentration-inhibition curve. Usually logD stands for lipophilicity at a set pH, counting ionised and neutral species.

Series [1] relates to Trypanosoma cruzi. Kind of series: Antitrypanosomal activity against Trypanosoma cruzi Tulahuen strain trypomastigotes infected in rat H9c2 cells at 10 uM incubated for 72 hrs by DRAQ5 DNA dye based imaging analysis relative to control. Format: functional.
Series [2] deals with Trypanosoma brucei brucei. Kind of series: Antitrypanosomal activity against Trypanosoma brucei brucei Lister 427 strain blood stream form assessed as parasite growth inhibition at 10 uM incubated for 48 hrs by resazurin dye based fluorescence assay relative to control. Format: functional. The conditions noted are these: Lister 427, 48 h. Summed up:
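Alamar Blue (resazurin) growth-inhibition screen against T. b. brucei at 10 μM, the same assay used to find the original hit. Compounds reaching 50% or greater inhibition were then taken into concentration–response testing for IC50.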

Series [3] relates to Trypanosoma cruzi. Briefly: Antitrypanosomal activity against Trypanosoma cruzi infected in vero cells assessed as reduction in parasite growth inhibition incubated for 96 hrs by time kill assay relative to nifurtimox. Format: functional.
Series [4] is described as follows: Protein binding in human plasma by HPLC-MS analysis. Type of series: ADME, cell-free. The settings on record: read-out: PPB (converted).
Series [5] has as its system Trypanosoma brucei brucei. Kind of series: Antitrypanosomal activity against Trypanosoma brucei brucei Lister 427 strain blood stream forms incubated for 48 hrs by resazurin dye based fluorescence assay. The settings on record: Lister 427, 48 h. Type of series: functional, organism-based. A general note: Alamar Blue is a resazurin reagent that responds to reducing activity.

The test system of series [6] is Trypanosoma cruzi. Briefly: Antitrypanosomal activity against Trypanosoma cruzi infected in vero cells assessed as minimum concentration required for parasite growth inhibition incubated from 24 to 96 hrs by time kill assay. The conditions noted are these: time 24-96 hrs, read-out: MEC. Type of series: functional.
A short description of series [7]: Selectivity index, ratio of IC50 for cytotoxicity against human HEK293 cells assessed as reduction in cell viability to IC50 for antitrypanosomal activity against Trypanosoma brucei brucei Lister 427 blood stream form. The settings on record: read-out: Ratio IC50. Format: toxicity, cell-based.
Another series concerns Vero. Briefly: Cytotoxicity against African green monkey Vero cells assessed as reduction in cell viability. The conditions noted are these: chlorocebus sabaeus. Type of series: cell-based.
The test system of series [8] is Trypanosoma cruzi. Briefly: Inhibition of Trypanosoma cruzi Tulahuen C4 CYP51 expressed in Escherichia coli JM109 using BOMCC as substrate in presence of NADPH by fluorescence assay.
A short description of series [9]: Kinetic solubility of compound at pH 6.5 phosphate buffer by nephelometry. Type of series: physicochemical. The settings on record: read-out: Kinetic_solubility.
Series [10] in a line: Kinetic solubility of compound at pH 2 by nephelometry. Format: physicochemical. The conditions noted are these: buffer, read-out: Kinetic_solubility.
Series [11] has as its system Trypanosoma cruzi. Briefly: Antitrypanosomal activity against Trypanosoma cruzi infected in vero cells assessed as parasite growth inhibition incubated from 24 to 96 hrs by time kill assay. Type of series: functional, organism-based.
Series [12] in a line: Partition coefficient, log D of compound at pH 7.4 by HPLC. Type of series: physicochemical. The conditions noted are these: octanol/water.
Series [13] in a line: Selectivity index, ratio of IC50 for cytotoxicity against rat H9c2 cells assessed as reduction in cell viability to IC50 for antitrypanosomal against Trypanosoma cruzi Tulahuen trypomastigotes infected in rat H9c2 cells. Type of series: toxicity, cell-based. The conditions noted are these: read-out: Ratio IC50.
Series [14] in a line: Intrinsic clearance in human liver microsomes assessed per mg protein measured after 60 mins in presence of NADPH generating system by LC-MS analysis. Format: ADME, Microsome. The settings on record: read-out: CLH. Background: Microsomes from liver hold many membrane-bound enzymes, among them those of drug oxidation.
Series [15] deals with Trypanosoma cruzi. Kind of series: Antitrypanosomal activity against Trypanosoma cruzi Tulahuen strain trypomastigotes infected in rat H9c2 cells incubated for 72 hrs by DRAQ5 DNA dye based imaging analysis. Type of series: functional, organism-based. The conditions noted are these: H9c2, 72 h.
Series [16] can be described thus: Intrinsic clearance in mouse liver microsomes assessed per mg protein measured after 60 mins in presence of NADPH generating system by LC-MS analysis. Type of series: ADME, Microsome. The conditions noted are these: read-out: CLH.
Series [17] in a line: Metabolic stability in human liver microsomes assessed as degradation half-life measured after 60 mins in presence of NADPH generating system by LC-MS analysis. Format: ADME, Microsome. The conditions noted are these: read-out: T50.
A short description of series [18]: Metabolic stability in mouse liver microsomes assessed as degradation half-life measured after 60 mins in presence of NADPH generating system by LC-MS analysis. The conditions noted are these: read-out: T50. Type of series: ADME, Microsome.
Series [19] can be described thus: Metabolic stability in human liver microsomes assessed as half-life measured after 60 mins in presence of NADPH generating system by LC-MS analysis. Format: ADME, Microsome.
The test system of a further series is Leishmania donovani. Briefly: Antileishmanial activity against Leishmania donovani MHOM/ET/67/L82 amastigotes measured after 72 hrs by alamar blue dye based fluorimetry analysis. Format: functional, organism-based. The settings on record: MHOM/ET/67/L82, 72 h.
For another series, the system named is L6. Kind of series: Cytotoxicity against rat L6 cells assessed as reduction in cell viability measured after 72 hrs by alamar blue dye based fluorimetry analysis. The conditions noted are these: L6, 72 h.
For series [20], the system named is Trypanosoma brucei rhodesiense. Briefly: Antitrypanosomal activity against Trypanosoma brucei rhodesiense STIB900 trypomastigotes incubated for 72 hrs by resazurin dye based fluorescence assay. Type of series: functional, organism-based. The settings on record: STIB900, 72 h.
Series [21] relates to Trypanosoma cruzi. Kind of series: Antitrypanosomal activity against Trypanosoma cruzi Tulahuen C4 strain amastigotes infected in rat L6 cells measured after 96 hrs by inverted microscopy analysis. The settings on record: Tulahuen C4, L6, 96 h. Format: functional, organism-based.
A further series relates to Plasmodium falciparum. Briefly: Antiplasmodial activity against chloroquine and pyrimethamine resistant erythrocytic stage of Plasmodium falciparum K1 strain assessed as reduction in [3H]hypoxanthine incorporation measured after 48 hrs by liquid scintillation counting method. Format: functional, organism-based.

≈ marks a conversion by molar mass, not a printed value. Calls of active or inactive are those of the source. No cut-off for these calls is given here.

With `O=CNCCc1csc(-c2ccccc2)n1`, the inhibition at 10 µM (in the series with Trypanosoma cruzi [1]; in series [2]) was less than 50% each time.

Take `CC(=O)NCCc1csc(-c2ccccc2)n1`: the inhibition at 10 µM (in the series on Trypanosoma cruzi [1]; in series [2]) was less than 50% in each case.

For the molecule `Cc1ccoc1C(=O)NCCc1csc(-c2ccccc2)n1`, in the series with Trypanosoma cruzi [3], the Imax came to 104%. In addition, the fraction unbound in series [4] is 0.05. Moreover, the values for the concentration for half-maximal inhibition (IC50) (in series [5]; with Trypanosoma cruzi [11]) were 130 nM and 600 nM, respectively. Moreover, in the series on Trypanosoma cruzi [6], the minimal effective concentration was determined as 0.6 µM. Moreover, the selectivity ratio in series [7] is 666. Besides, the Activity in the series with Vero was determined as 50 µM. Moreover, in the series with Trypanosoma cruzi [8], the inhibition result is “inactive”. Further, the solubility kinetic in [9] and in [10] was 6 µg/mL (≈ 19.2 µM) throughout. Moreover, in series [12], the pH-dependent lipophilicity (logD) worked out at 3.5.

With `O=C(NCCc1csc(-c2ccc(F)cc2)n1)N1CCCCC1`, the selectivity ratio was greater than 1580 in [13] and 431 in series [7]. The microsomal CLint in series [14] is 160 µL/min/mg; in series [16] it was greater than 1600 µL/min/mg. The IC50 was 24 nM in [5] and 30 nM with Trypanosoma cruzi [15]. Also, the figures for the half-life in series [17] and in series [18] were 11 min and less than 2 min, respectively.

As for `O=C(NCCc1csc(-c2ccccc2F)n1)N1CCCCC1`, the selectivity ratio is greater than 3980 in [13] and 650 in [7]. Besides, the microsomal CLint is 439 µL/min/mg in [14] and greater than 1600 µL/min/mg in [16]. Moreover, the 50% inhibitory concentration (IC50) was determined as 16 nM in series [5] and 10 nM in the series on Trypanosoma cruzi [15]. In addition, the half-life in [17] is 4 min; in [18], less than 2 min.

Turning to `N#Cc1ccc(C(=O)NCCc2csc(-c3ccccc3)n2)cc1`, the selectivity ratio in series [13] was greater than 126. Further, it took 400 nM to reach half-maximal inhibition in the series on Trypanosoma cruzi [15] (IC50). The inhibition at 10 µM in series [2] is less than 50%.

Turning to `O=C(NCCc1csc(-c2ccc(F)cc2F)n1)c1cc(F)ccc1F`, the selectivity ratio in [13] was greater than 398. Further, the microsomal CLint in [14] is 231 µL/min/mg. The same molecule came in with a half-maximal inhibitory concentration (IC50) in the series on Trypanosoma cruzi [15] of 130 nM. For the same molecule, in series [19], the half-life is 6 min.

For the molecule `O=C(NCCc1csc(-c2ccccc2)n1)c1cccc(S(F)(F)(F)(F)F)c1`, the inhibition at 10 µM (in the series on Trypanosoma cruzi [1]; in series [2]) was less than 50% throughout.

With `O=C(NCCc1csc(-c2ccccc2)n1)c1ccccc1F`, the IC50 in the series on Leishmania donovani came to 11000 nM; in the series on L6, 79000 nM; in series [20] it was 420 nM; with Trypanosoma cruzi [21], 1100 nM.

`O=C(NCCc1csc(-c2ccccc2)n1)N1CCCCC1`: in [14], the microsomal CLint was found to be 244 µL/min/mg. The fraction unbound in [4] was 0.1. In addition, half-maximal inhibition in the series on Trypanosoma cruzi [15] (IC50) was put at 39 nM. In addition, the solubility kinetic was 25 µg/mL (≈ 79.3 µM) in series [9] and 50 µg/mL (≈ 159 µM) in [10]. Further, the half-life in [17] amounted to 7 min. In series [12], this molecule had a logD of 3.2.

On to `O=C(Cc1ccc2c(c1)OCO2)NCCc1csc(-c2ccccc2)n1`, for which, in series [13], the selectivity ratio was greater than 1.2. This molecule also came in with an IC50 in the series on Trypanosoma cruzi [15] of 40000 nM. In addition, the inhibition at 10 µM in series [2] is less than 50%.

Take `O=C(NCCc1csc(-c2ccccc2)n1)C1CCCC1`: in [14], the microsomal CLint came out at 296 µL/min/mg. Besides, in series [17], the half-life is 6 min.

For the molecule `O=C(NCCc1csc(-c2ccccc2)n1)c1cnco1`, the inhibition at 10 µM (in the series on Trypanosoma cruzi [1]; in [2]) was less than 50% in each case.

`CCN(CC)C(=O)NCCc1csc(-c2ccc(F)cc2F)n1`: the selectivity ratio in [13] was greater than 199. Besides, in series [14], the microsomal CLint was found to be 177 µL/min/mg. The same molecule returned an IC50 with Trypanosoma cruzi [15] of 250 nM. Also, the half-life in [19] stood at 8 min.

With `CC(C)OC(=O)NCCc1csc(-c2ccc(F)cc2F)n1`, the selectivity ratio in series [13] is greater than 398. Besides, the microsomal CLint in [14] was found to be 135 µL/min/mg. For the same molecule, half-maximal inhibition in the series with Trypanosoma cruzi [15] (IC50) was put at 130 nM. In addition, the half-life in series [19] turned out to be 10 min.

As to `CC(C)(C)C(=O)NCCc1csc(-c2cccc(F)c2)n1`, the IC50 with Leishmania donovani was determined as 46000 nM; in the series on Plasmodium falciparum, 35000 nM; in the series on L6 it was 62000 nM; in series [20], 1500 nM; with Trypanosoma cruzi [21], 2300 nM.

With `COc1ccc(-c2nc(CCNC(=O)N3CCCCC3)cs2)cc1`, the results for the inhibition at 10 µM (with Trypanosoma cruzi [1]; in series [2]) were less than 50% and greater than 50%, respectively.

As for `CCC(=O)NCCc1csc(-c2ccccc2)n1`, the inhibition at 10 µM (in the series on Trypanosoma cruzi [1]; in series [2]) was less than 50% in each case.

Turning to `O=C(NCCc1csc(-c2ccccc2)n1)c1ccccn1`, the IC50 with Leishmania donovani was found to be 12000 nM; with Plasmodium falciparum, 65000 nM; in series [5], 300 nM; in the series with L6 it was 66000 nM; in series [20], 220 nM; in the series with Trypanosoma cruzi [21] it was 900 nM. For the same molecule, the selectivity ratio in [7] was 139.

For the molecule `Cc1ccc(C(=O)NCCc2csc(-c3ccccc3)n2)cc1`, in [13], the selectivity ratio was 1.2. The same molecule came in with a 50% inhibitory concentration (IC50) in the series on Trypanosoma cruzi [15] of 40000 nM. The inhibition at 10 µM in [2] was less than 50%.

For `O=C(NCCc1csc(-c2ccccc2)n1)N1CCCC1`, in [14], the microsomal CLint worked out at 177 µL/min/mg. In addition, the IC50 with Leishmania donovani turned out to be 17000 nM; in the series with L6 it was 144000 nM; with Trypanosoma cruzi [15] it was 320 nM; in series [20] it was 46 nM; in the series with Trypanosoma cruzi [21], 96 nM. Further, the fraction unbound in [4] was 0.14. Also, the solubility kinetic in series [9] was 50 µg/mL (≈ 166 µM); in series [10], greater than 100 µg/mL. In series [17], the half-life worked out at 10 min. In addition, the logD in [12] turned out to be 2.8.

Regarding `O=C(NCCc1csc(-c2ccccc2)n1)c1cccc(C(F)(F)F)c1`, in the series on Trypanosoma cruzi [1], the inhibition at 10 µM is less than 50%. This molecule registered an IC50 in series [5] of 11600 nM. Moreover, the selectivity ratio in series [7] came to 1.8.

As for `O=C(NCCc1csc(-c2cccc(F)c2)n1)N1CCCCC1`, the microsomal CLint in [14] was 445 µL/min/mg; in series [16] it was greater than 1600 µL/min/mg. The molecule also displayed a half-inhibitory concentration (IC50) in series [5] of 26 nM. The selectivity ratio in [7] was found to be 398. Moreover, the half-life in series [17] is 4 min; in series [18], less than 2 min.

Values taken from ChEMBL document CHEMBL4715758, “Hit-to-Lead Optimization of a Novel Class of Potent, Broad-Spectrum Trypanosomacides” (J Med Chem, 2016).
